Assay results reported in ChEMBL document CHEMBL4033658, “Design and expeditious synthesis of organosilanes as potent antivirals targeting multidrug-resistant influenza A viruses” (Eur J Med Chem, 2017).

Tests used:
MDCK = experiment: Cytotoxicity against MDCK cells after 48 hrs by neutral red uptake assay; assay type: cell-based, Canis lupus familiaris; settings: dog
Outline: (§1)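 Serially diluted compound in serum-free DMEM for 48 h at 37 °C, 5% CO2. Neutral red 40 µg/mL for 4 h, absorbance read at 540 nm. CC50 from variable-slope dose-response fit.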

[1] = Antiviral activity against Influenza A virus A/WSN/33(H1N1) infected in MDCK cells expressing ST6Gal 1 preincubated with virus and cells for 30 mins followed viral infection measured after 2 to 3 days by naphthalene black dye-based plaque reduction assay; assay type: functional, cell-based, Influenza A virus (A/WSN/1933(H1N1))
Influenza A virus [2] = experiment: Inhibition of Influenza A virus AM2 proton channel expressed in Xenopus laevis frog oocytes at 100 uM after 2 mins by electrophysiological two-electrode voltage clamp assay; assay type: cell-based
Outline: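 Two-electrode voltage clamp on oocytes microinjected with RNA for AM2-WT or AM2-S31N. Compound at 100 µM for 2 min at pH 5.5. Read-out is percent inhibition of AM2 current, mean of three independent measurements.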

[3] = Selectivity index, ratio of CC50 for MDCK cells to EC50 for Influenza A virus A/WSN/33 (H1N1); assay type: toxicity; settings: dog, read-out: Ratio CC50/EC50
[4] = Antiviral activity against Influenza A virus A/California/07/2009(H1N1) infected in MDCK cells expressing ST6Gal 1 preincubated with virus and cells for 30 mins followed viral infection measured after 2 to 3 days by naphthalene black dye-based plaque reduction assay; assay type: functional, cell-based
A549 = experiment: Cytotoxicity against human A549 cells after 48 hrs by neutral red uptake assay; assay type: cell-based; settings: a549, 48 h; outline: as §1
[5] = Selectivity index, ratio of CC50 for human A549 cells to EC50 for Influenza A virus A/WSN/33(H1N1); assay type: toxicity; settings: read-out: Ratio CC50/EC50
Influenza A virus [6] = experiment: Antiviral activity against Influenza A virus A/Switzerland/9715293/2013 (H3N2) infected in MDCK cells expressing ST6Gal 1 preincubated with virus and cells for 30 mins followed viral infection measured after 2 to 3 days by naphthalene black dye-based plaque reduction assay; assay type: functional, cell-based
Influenza A virus [7] = experiment: Antiviral activity against Influenza A virus A/Denmark/524/2009 (H1N1) infected in MDCK cells expressing ST6Gal 1 preincubated with virus and cells for 30 mins followed viral infection measured after 2 to 3 days by naphthalene black dye-based plaque reduction assay; assay type: functional, cell-based
[8] = Antiviral activity against Influenza A virus A/Denmark/528/2009(H1N1) infected in MDCK cells expressing ST6Gal 1 preincubated with virus and cells for 30 mins followed viral infection measured after 2 to 3 days by naphthalene black dye-based plaque reduction assay; assay type: functional, cell-based
[9] = Antiviral activity against Influenza A virus A/Washington/29/2009(H1N1) infected in MDCK cells expressing ST6Gal 1 preincubated with virus and cells for 30 mins followed viral infection measured after 2 to 3 days by naphthalene black dye-based plaque reduction assay; assay type: functional, cell-based
Outline: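 Plaque reduction assay in MDCK cells expressing ST6Gal I instead of regular MDCK cells. Virus stocks were grown in MDCK cells with 2 µg/ml N-acetyl trypsin, harvested at 2 days and clarified, then titered by plaque assay on ST6Gal I-expressing MDCK cells.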

[10] = Antiviral activity against Influenza A virus A/Texas/04/2009(H1N1) infected in MDCK cells expressing ST6Gal 1 preincubated with virus and cells for 30 mins followed viral infection measured after 2 to 3 days by naphthalene black dye-based plaque reduction assay; assay type: functional, cell-based
[11] = Selectivity index, ratio of CC50 for human A549 cells to EC50 for Influenza A virus A/California/07/2009 (H1N1); assay type: toxicity; settings: read-out: Ratio CC50/EC50
[12] = Selectivity index, ratio of CC50 for human A549 cells to EC50 for Influenza A virus A/Switzerland/9715293/2013 (H3N2); assay type: toxicity; settings: read-out: Ratio CC50/EC50
[13] = Selectivity index, ratio of CC50 for human A549 cells to EC50 for Influenza A virus A/Denmark/524/2009 (H1N1); assay type: toxicity; settings: read-out: Ratio CC50/EC50
[14] = Selectivity index, ratio of CC50 for human A549 cells to EC50 for Influenza A virus A/Denmark/528/2009 (H1N1); assay type: toxicity; settings: read-out: Ratio CC50/EC50
[15] = Selectivity index, ratio of CC50 for human A549 cells to EC50 for Influenza A virus A/Washington/29/2009 (H1N1); assay type: toxicity; settings: read-out: Ratio CC50/EC50
[16] = Selectivity index, ratio of CC50 for human A549 cells to EC50 for Influenza A virus A/Texas/04/2009 (H1N1); assay type: toxicity; settings: read-out: Ratio CC50/EC50

Row | SMILES | CC50 (MDCK) [µM] | EC50 [1] [µM] | inhibition (Influenza A virus [2]) [%] | selectivity ratio [3] | also measured
1 | C[Si](C)(c1ccccc1)c1ccc(CNC23CC4CC(CC(O)(C4)C2)C3)cc1 | 13.3 | 5.9 | 33.6 | 2.3 | –
2 | CC(C)[Si](c1ccc(CNC23CC4CC(CC(O)(C4)C2)C3)cc1)(C(C)C)C(C)C | 11.4 | – | 17.8 | – | EC50 ([1]; Influenza A virus, MDCK): > 10 µM
3 | C[Si](C)(C)c1ccc(CNC23CC4CC(CC(O)(C4)C2)C3)cc1 | 40.7 | – | 9.5 | 102 | EC50 ([1]; Influenza A virus, MDCK): 0.4 µM; EC50 [4]: 1.2 µM; CC50 (A549): 73.2 µM; selectivity ratio [5]: 183; EC50 (Influenza A virus [6]): 0.7 µM; EC50 (Influenza A virus [7]): 0.6 µM; EC50 [8]: 3 µM; EC50 [9]: 1.4 µM; EC50 [10]: 0.6 µM; selectivity ratio [11]: 61; selectivity ratio [12]: 105; selectivity ratio [13]: 122; selectivity ratio [14]: 24.4; selectivity ratio [15]: 52.3; selectivity ratio [16]: 122
4 | CC[Si](C)(C)c1ccc(CNC23CC4CC(CC(O)(C4)C2)C3)cc1 | 21.8 | – | 18.2 | – | –
5 | C[Si](C)(C)c1ccc(CNC23CC4CC(CC(C4)C2)C3)cc1 | 8 | 4.8 | 21.8 | 1.7 | –
6 | CC(C)(C)c1ccc(CNC23CC4CC(CC(C4)C2)C3)cc1 | 12.8 | 3.5 | 9.9 | 3.7 | –
7 | C[Si](C)(C)c1ccc(CNC23CC4CC(CC(C4)C2)C3)nc1 | 10.3 | 3.4 | 5.9 | 3 | –
8 | CC(C)(C)c1ccc(CNC23CC4CC(CC(O)(C4)C2)C3)cc1 | 32 | 2.5 | 22.3 | 12.8 | –
